High-throughput results as filed in PubChem.
APJ ag – agonists of human APJ apelin receptor; CHO-K1 APJ PathHunter beta-arrestin, luminescence; 0% DMSO wells, 100% apelin; activation, % at 20 µM; 330,000 compounds, 0.11% hits;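 active means activation more than six SD over the plate average, tested at 20 µM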
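Assay system: CHO-K1 cells stably expressing ProLink-tagged human APJ and arrestin–beta-gal acceptor. Compound dosing: 20 µM single point, 1% DMSO. Times: 16-18 h seeding, 90 min dark compound exposure, 60 min detection. Detection: beta-gal luminescence. Evaluation: APJ–arrestin association signal. Controls: negative DMSO alone, positive Apelin-13 at 10 nM.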
CCR6 antagonist – CCR6 (human) receptor antagonism. CHO-K1 CCR6 PathHunter beta-arrestin, luminescence, CCL20-stimulated. inhibition, % at 20 µM. 340,000 compounds, 0.49% hits;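 active means compounds whose inhibition of the agonist-driven luminescence signal at 20 µM reaches about 50%, limit read from the data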;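 further: cells stimulated with CCL20 at 14 nM final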
APJ antagonist – blocks the human apelin receptor APJ; P35414; CHO-K1 APJ beta-arrestin complementation, luminescence; inhibition, % at 20 µM; 330,000 compounds, 0.32% hits;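 active means inhibition above about 40% at 20 µM, limit read from the data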;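 further: cells challenged with 10 nM apelin-13 agonist together with compound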
EBI2 antag – blocks human EBI2 receptor beta-arrestin signaling; AID 651636; 360,000 compounds, 0.81% hits; inhibition, % at 5 µM; EBI2 beta-arrestin recruitment, luminescence, 7a,25-OHC stimulated; P32249; in the data active means inhibition above about 38%;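 further: enzyme fragment complementation signal reports receptor beta-arrestin coupling in cells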
m5-HT2A agonist – mouse HTR2A agonism via beta-arrestin recruitment; AID 624169; activation, % at 7.6 µM; 360,000 compounds, 0.66% hits; P35363; CHO-K1 mHTR2A beta-arrestin complementation, luminescence; percent of 30 µM serotonin response;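 active means activation above a run cutoff, the mean activation of all tested compounds plus 3 SD, cut at about 14% in these data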
CXCR6 block – CXCR6 (human) receptor inhibition. O00574. CHO-K1 PathHunter CXCR6 beta-arrestin, luminescence. inhibition, % at 20 µM. 360,000 compounds, 0.36% hits; in the data active means inhibition above about 34%, passing the limit was not always enough;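 further: antagonist mode with CXCL16 agonist at 10 nM final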
MOR ag counter – activates human mu opioid receptor in HTR2A counterscreen | 2,300 compounds, 5.3% hits | AID 624380 | activation, % at 9.3 µM | shares compounds with m5-HT2A agonist | U2OS OPRM1 beta-arrestin PathHunter, luminescence; DMSO 0%, DAMGO 9.3 µM 100%;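 active means mean activation above the mean of DMSO-only wells plus 3 SD, cut at about 0.5% in these data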
Target sequence (P35372 whole entry, looked up): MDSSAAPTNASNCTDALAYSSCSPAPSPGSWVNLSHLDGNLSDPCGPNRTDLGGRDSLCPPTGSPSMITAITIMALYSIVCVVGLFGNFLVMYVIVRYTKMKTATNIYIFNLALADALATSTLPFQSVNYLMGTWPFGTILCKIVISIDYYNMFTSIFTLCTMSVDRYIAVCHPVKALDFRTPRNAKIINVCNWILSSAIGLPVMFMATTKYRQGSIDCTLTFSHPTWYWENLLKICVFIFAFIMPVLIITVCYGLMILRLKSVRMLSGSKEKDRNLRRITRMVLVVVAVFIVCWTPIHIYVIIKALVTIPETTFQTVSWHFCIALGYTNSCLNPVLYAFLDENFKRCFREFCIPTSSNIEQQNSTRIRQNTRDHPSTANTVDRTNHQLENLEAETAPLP
HTR2A ag conf – mouse HTR2A agonism confirmed. 2,300 compounds, 19% hits. CHO-K1 PathHunter beta-arrestin recruitment, luminescence; DMSO 0%, 30 µM serotonin 100%. shares compounds with m5-HT2A agonist. activation, % at 7.6 µM. AID 624381;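 active means mean activation across triplicates above the hit threshold derived in the original primary screen, cut at about 15% in these data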
Large screens that a line does not name were inactive (follow-up assays come after a bar, where shown); ! = a repeat was not active. Hits are enriched below; roughly 2.1% of the tested compounds scored in any of these assays.

Cc1ccc(S(=O)(=O)NC2=NCN(CCN3CCOCC3)CN2)cc1	m5-HT2A agonist 17 | MOR ag counter inactive | HTR2A ag conf inactive
CCSc1ccc([C@@H]2[C@@H]3C(=O)N(C)C(=O)[C@@H]3[C@]3(C(=O)OC)CCCCN23)cc1	none
CCOC(=O)C1=C(CC)Nc2ccccc2N/C1=N\S(=O)(=O)c1cccc(C(C)=O)c1	m5-HT2A agonist 20 | MOR ag counter inactive | HTR2A ag conf inactive
Cc1cc(C)c(C)c(S(=O)(=O)N2CCN(C(=O)c3ccccn3)CC2)c1C	m5-HT2A agonist 16 | MOR ag counter 1.1 | HTR2A ag conf inactive
COc1ccccc1C(=O)NNC(=O)C1CC=CCC1 (stereo unspecified)	m5-HT2A agonist 18.8 | MOR ag counter inactive | HTR2A ag conf inactive
CC(=O)C1=CCC(c2cccc3ccccc23)N(S(=O)(=O)c2ccc(C)cc2)C1 (stereo unspecified)	none (no result: APJ ag, CCR6 antagonist, APJ antagonist)
CC(=O)c1ccc(N2CCN(C(=S)Nc3ccccc3C(F)(F)F)CC2)cc1	none
O=C(NC1CCC(O)CC1)c1ccc(NS(=O)(=O)c2cccc([N+](=O)[O-])c2)cc1 (stereo unspecified)	m5-HT2A agonist 15 | MOR ag counter inactive | HTR2A ag conf inactive
NS(=O)(=O)c1ccc(CCNC(=O)CCCn2ncn3c(cc4occc43)c2=O)cc1	none
CCOC(=O)C1=C(O)/C(=C/c2ccc(-c3ccccc3C(=O)O)o2)SC1=Nc1ccc(C)cc1	none (no result: APJ ag, APJ antagonist)
O=C(CSc1n[nH]c(=O)[nH]c1=O)N1CCCCCC1	none
COc1ccccc1CNc1cccc(C)n1	none (no result: APJ ag, CCR6 antagonist, APJ antagonist)
CN1CCN(S(=O)(=O)c2cccc(C(=O)Nc3cc(C(N)=O)cc(C(N)=O)c3)c2)CC1	m5-HT2A agonist 16 | MOR ag counter inactive | HTR2A ag conf inactive
Clc1ccc(N2O[C@H]3C=C[C@@H]2C3)nc1	none (no result: APJ ag, CCR6 antagonist, APJ antagonist)
CC1Oc2ccccc2N(CC(=O)Nc2ccc(F)cc2)C1=O (stereo unspecified)	none
O=C(CSc1n[nH]c(-c2ccccn2)n1)Nc1ccccc1	m5-HT2A agonist 15 | MOR ag counter inactive | HTR2A ag conf inactive
COc1cccc(NC(=O)C(=O)NCCCN2CCCC2=O)c1	none
O=C(CCc1n[nH]c(=O)[nH]c1=O)N1CCCCC1	m5-HT2A agonist 15.6 | MOR ag counter inactive | HTR2A ag conf inactive
S=c1[nH]nc(C2CCCCC2)n1/N=C/c1ccncc1	none
O=C(O)C1C2CCC(C2)C1C(=O)NCCc1cccc(Cl)c1 (stereo unspecified)	m5-HT2A agonist 24 | MOR ag counter inactive | HTR2A ag conf inactive
C=CCN1CCc2cc(O)c(O)cc2C(c2ccccc2)C1 (stereo unspecified)	m5-HT2A agonist 29 | MOR ag counter inactive | HTR2A ag conf 86
O=C(CNC(=O)c1ccc(Br)o1)NNC(=O)c1ccccc1O	m5-HT2A agonist 17 | MOR ag counter inactive | HTR2A ag conf inactive
COc1ccc2c(c1)C(O)C(CO)C(C(=O)O)C2 (stereo unspecified)	m5-HT2A agonist 16 (no result: APJ ag, APJ antagonist) | MOR ag counter inactive | HTR2A ag conf inactive
COCCCN1C(=O)C(=O)/C(=C(/O)c2ccc(S(=O)(=O)N3CCOCC3)cc2)C1c1ccc(C)cc1 (stereo unspecified)	m5-HT2A agonist 18 | MOR ag counter inactive | HTR2A ag conf inactive
C[C@H](O)CC(=O)O	m5-HT2A agonist 16.0! | MOR ag counter inactive | HTR2A ag conf inactive
CC(C)C(=O)Nc1c2c(nn1-c1ccc(F)cc1)CSC2	m5-HT2A agonist 16 | MOR ag counter inactive | HTR2A ag conf inactive
Cc1ccc(CNC(=S)Nc2cc(C(=O)O)ccc2C)cc1	none
COc1ccccc1CC(=O)NNC(=O)c1cccs1	m5-HT2A agonist 14.6 | MOR ag counter inactive | HTR2A ag conf inactive
Fc1ccccc1CN1CCN(c2ncccn2)CC1	m5-HT2A agonist 26 | MOR ag counter inactive | HTR2A ag conf 121
COCCCn1c(Cc2csc(Nc3ccc(F)cc3)n2)nnc1SCC(N)=O	none
CCOC(=O)c1ccc(NC(=O)c2c(N)n(Cc3ccccc3)c(=O)[nH]c2=O)cc1	none
O=C(CCN1N=C(c2ccccc2)CCC1=O)NC1CCCC1	m5-HT2A agonist 19 | MOR ag counter inactive | HTR2A ag conf inactive
O=C1N=c2ccccc2=C1c1[nH]c(=S)[nH]c1O	none
O=[N+]([O-])c1cccc(NC(=S)N2CCCC2)c1	none
COc1cccc(CN2CCN(c3ncccn3)CC2)c1	m5-HT2A agonist 36 | MOR ag counter inactive | HTR2A ag conf 113
Cc1nc2ccccc2c2oc(C(=O)N3CCC(N4CCCCC4)CC3)cc12	none
CCOc1ccccc1-c1noc(CCCC(=O)NC2CCCCC2)n1	none
CCC1CCCCN1Cc1nc2c(c(=O)n(C)c(=O)n2C)n1CCC(C)C (stereo unspecified)	m5-HT2A agonist 20 | MOR ag counter inactive | HTR2A ag conf inactive
O=C(Nc1ccccc1Cl)c1ccccc1CC(O)(c1ccccc1)c1ccccc1	m5-HT2A agonist 21 (no result: APJ ag, CCR6 antagonist, APJ antagonist) | MOR ag counter inactive | HTR2A ag conf inactive
Cc1ccccc1C(=O)O/N=C(\c1ccccc1)c1ccccn1	m5-HT2A agonist 23 | MOR ag counter inactive | HTR2A ag conf 43
Cc1onc(-c2c(Cl)cccc2Cl)c1C(=O)N1CCOCC1	m5-HT2A agonist 17 | MOR ag counter inactive | HTR2A ag conf inactive
CC1=CC=CN2CC(O)CN=C12 (stereo unspecified)	m5-HT2A agonist 28 | MOR ag counter inactive | HTR2A ag conf inactive
CCc1ccc(OCC(=O)N2CC(C(N)=O)Oc3ccccc32)cc1 (stereo unspecified)	none
COc1ccc(-c2ccc(CN3C(C(C)C)C(=O)N(Cc4cn(Cc5ccco5)nn4)CCS3(=O)=O)cc2)cc1 (stereo unspecified)	m5-HT2A agonist 18 (no result: APJ ag, CCR6 antagonist, APJ antagonist) | MOR ag counter inactive | HTR2A ag conf inactive
Oc1cc2c(cc1CN1CCN(c3ncccn3)CC1)OCO2	m5-HT2A agonist 17 | MOR ag counter inactive | HTR2A ag conf 123
COc1ccc(Nc2nc(N3CCN(C)CC3)nc3ccccc23)c(OC)c1	m5-HT2A agonist 16 | MOR ag counter inactive | HTR2A ag conf 19
O=C(/C=C/c1ccccc1Cl)N1CCOCC1	none
Cc1ccc(/C=C/C(=O)NC(C)c2ccccc2)cc1 (stereo unspecified)	none
